High-throughput results: PubChem BioAssay, The Scripps Research Institute Molecular Screening Center
S1P2 ag: S1P2 (human) receptor agonism. S1P2-expressing cell line, agonist reporter read-out. activation, % at 4.5 µM. 97,000 tested, 0.46% active; in the data active means activation above about 16%;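 further: 0% = vehicle low control and 100% = maximal reference agonist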
Target sequence (O95136 whole entry, looked up): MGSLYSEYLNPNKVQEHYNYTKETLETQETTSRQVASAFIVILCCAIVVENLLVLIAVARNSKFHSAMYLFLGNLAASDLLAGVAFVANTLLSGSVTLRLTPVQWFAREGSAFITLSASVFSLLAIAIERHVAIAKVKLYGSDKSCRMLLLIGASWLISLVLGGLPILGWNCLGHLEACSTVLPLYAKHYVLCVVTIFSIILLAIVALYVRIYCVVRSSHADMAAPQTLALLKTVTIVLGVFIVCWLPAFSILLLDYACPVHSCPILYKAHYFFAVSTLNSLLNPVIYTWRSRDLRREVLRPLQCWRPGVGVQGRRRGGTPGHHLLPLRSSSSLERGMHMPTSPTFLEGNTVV
Rev-RRE block: HIV Rev-RRE protein-RNA interaction inhibition; P05866; Rev peptide-RRE RNA binding, FRET; inhibition, % at 8 µM; 97,000 tested, 0.79% active;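 active means inhibition above the screen-wide mean plus 3 SD, cut at about 35% in these data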;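 further: 0% = median DMSO wells and 100% = median Neomycin B control wells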
Target sequence (P05866 whole entry, looked up): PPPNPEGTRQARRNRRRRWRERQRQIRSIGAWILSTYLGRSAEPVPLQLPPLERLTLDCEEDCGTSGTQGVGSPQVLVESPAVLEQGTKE
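Test system – labelled RRE RNA duplex and labelled Rev peptide · Signal – fluorescein-to-Cy5 FRET, 480 nm excitation · Evaluation – % inhibition of FRET ratio versus controls · Benchmarks – DMSO low control, neomycin B high control · Incubation – 5 min RNA-compound premix plus 15 min binding step, 25 °C · Medium – HEPES pH 7.5 salt buffer with EDTA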
S1P2 antag: antagonists of human S1P2 receptor; cell-based S1P2 antagonist assay, inhibition at 5 uM; inhibition, % at 5 µM; 97,000 tested, 0.21% active; in the data active means inhibition above about 45%;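 further: CRE beta-lactamase reporter cells expressing human S1P2 stimulated with S1P; 0% = agonist at EC80 alone and 100% = agonist plus reference antagonist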
GALR2 blocker: antagonists of human galanin receptor 2 (GALR2); O43603; GALR2-expressing cells, antagonist mode; inhibition, % at 4 µM; 140,000 tested, 0.39% active; AID 828; in the data active means inhibition above about 27%;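 further: cells stimulated with galanin 1-16 at roughly its EC80; 0% = agonist challenge control and 100% = basal control without agonist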
EphB4 ephrin blk: antagonists of human EphB4-ephrin-B2 interaction. AID 720. P54760. inhibition, % at 7 µM. 97,000 tested, 0.15% active. EphB4 LBD / TNYL-RAW-Alexa532 peptide, fluorescence polarization;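 active means inhibition above the screen-wide mean inhibition plus 3 SD, cut at about 15% in these data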;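 further: 0% = DMSO wells and 100% = excess unlabeled TNYL-RAW peptide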
GALR2 agonist: activates the human galanin receptor 2; O43603; GALR2-expressing cells, agonist activation read-out; activation, % (no concentration beside the values); 140,000 tested, 0.48% active; in the data active means activation above about 5%, passing the limit was not always enough;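 further: 0% = vehicle buffer wells and 100% = reference agonist at full effect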
GALR2 agon conf: GALR2 (human) agonism confirmed; activation, % at 5.6 µM; GALR2-expressing cells, agonist activation; 460 tested, 10% active; shares compounds with GALR2 agonist; AID 864; in the data active means activation above about 8.4%;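 further: 0% = buffer-only vehicle wells and 100% = full reference agonist response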
BLA activ ctr: beta-lactamase activation, GALR2 counterscreen; CHO NFAT-bla reporter, beta-lactamase FRET activation; AID 865; activation, % at 5.6 µM; 460 tested, 10% active; shares compounds with GALR2 agonist;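 active means activation above the screen-wide mean activation plus 3 SD, cut at about 8% in these data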;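 further: 0% = DMSO with PBS wells and 100% = thapsigargin positive control wells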
Numbers without * were called inactive; · = no result shown; [ ] = dose if it differs, or a comment. Most compounds without a hit are left out; they make up all but 1.8% or so of the library.

SMILES | S1P2 ag | Rev-RRE block | S1P2 antag | GALR2 blocker | EphB4 ephrin blk | GALR2 agonist | GALR2 agon conf | BLA activ ctr
Cc1csc2cc(-c3cccc([N+](=O)[O-])c3)c(-c3cccc([N+](=O)[O-])c3)c[n+]12 | · | · | · | 6.0 | · | -0.6 | · | ·
CCCC(=O)Nc1cccc(NC(=O)c2cccc([N+](=O)[O-])c2C)c1 | · | · | · | 8.3 | · | 0.1 | · | ·
CC(=O)Nc1ccc(Sc2ncccc2C(=O)Nc2ccc(OC(F)(F)F)cc2)cn1 | -4.7 | 12.4 | 2.5 | -38.2 | -1.6 | 22.4* | 15.8* | 42.9*
Cc1ccc(-c2nc3cnccn3c2Nc2c(C)cccc2C)o1 | -0.6 | 13.2 | 3.8 | 25.2 | -4.2 | 0.7 | · | ·
Cc1cccc(C(=O)N=c2c(C#N)cc3c(=O)n4cccc(C)c4nc3n2Cc2ccco2)c1 | 3.4 | 23.7 | 6.3 | -8.2 | -3.9 | 8.2 | 5.0 | 8.3*
Cc1ccc(C(=O)N(Cc2ccccc2)C(C)(C)C)cc1C | · | · | · | -6.1 | · | -0.6 | · | ·
Cc1c(Cl)cnc(NC(=O)COC(=O)c2cccc(S(=O)(=O)N3c4ccccc4CC3C)c2)c1Cl (centres undefined) | · | · | · | -1.1 | · | -0.8 | · | ·
CC(C)c1cc(N2CCC(=O)NC2=O)cc(C(=O)O)c1O | · | · | · | 1.2 | · | -0.7 | · | ·
CC(=O)NNC(=O)CCC(=O)Nc1ccccc1 | -4.9 | -1.6 | -17.5 | -1.0 | -1.2 | 17.4* | -0.7 | -2.2
CCOC(=O)COn1c(=O)c[n+]([O-])c2ccccc21 | -0.5 | 10.8 | -3.9 | -18.6 | -2.7 | -1.6 | · | ·
CCN(CC)c1ccc(/C=C/c2nc3ccccc3s2)cc1 | 13.2 | 123.0*[fluorescence artefact?] | 66.1* | 25.6 | 2.2 | 17.1* | 5.3 | 6.5
Cc1nc(SCc2cccc(F)c2)[nH]c(=O)c1C#N | -7.6 | 0.5 | -12.5 | 1.5 | -12.3 | 153.6* | -1.3 | -1.6
COC(=O)c1ccc(C(=O)OC)c(NC(=O)CN(c2ccc3c(c2)OCO3)S(C)(=O)=O)c1 | -3.6 | 9.7 | -4.9 | -7.2 | 4.0 | 2.2 | · | ·
CN1c2ccccc2C(C)(C)C12CC(c1cccc(S(=O)(=O)N3CCCC3)c1)=NO2 (centres undefined) | · | · | · | 16.1 | · | -0.8 | · | ·
COc1ccc(-c2ncccc2OC(=O)C23CC4CC(CC(C4)C2)C3)cc1OC | · | · | · | 6.1 | · | -1.4 | · | ·
COc1ccc(-c2ccnc(SCC(=O)Nc3ccccn3)n2)cc1 | -3.0 | 7.5 | -9.5 | 3.6 | -0.7 | -3.4 | · | ·
COc1ccc(OC)c2sc(NC(=O)c3ccc(Br)s3)nc12 | · | · | · | 15.3 | · | 13.4* | -1.0 | -1.9
COc1cc(C2NC(=O)C(C#N)=C(S)N2c2ccc(C)cc2)ccc1OC(C)C (centres undefined) | -3.1 | -0.8 | -6.1 | -7.8 | 2.5 | 90.8* | -0.7 | -1.8
CCOc1ccc2nc(NC(=O)CSc3nc4c(c(=O)n(C)c(=O)n4C)n3C(C)C)sc2c1 | · | · | · | 6.7 | · | 0.8 | · | ·
COc1ccc(OCCn2cc(/C=C(\C#N)C(=O)NCc3ccco3)c3ccccc32)cc1 | · | · | · | 0.8 | · | 13.2* | 4.4 | 2.6
COc1ccc(OC)c2sc(NC(=O)c3ccc(Cl)s3)nc12 | -11.0 | 15.9 | 4.9 | -15.7 | 8.1 | -1.5 | · | ·
CCCCn1c(NC(=O)c2ccccc2)c(C#N)c2nc3ccccc3nc21 | 11.6 | 49.9* | -0.5 | 1.6 | 3.8 | 16.2* | 6.2 | 14.0*
CC(C)C(NC(=S)Nc1ccccc1)C(=O)O (centres undefined) | · | · | · | 1.6 | · | -1.1 | · | ·
CC1(C)NC(=O)N(CC(=O)OCC(=O)Nc2cc(S(=O)(=O)N3CCCCCC3)ccc2Cl)C1=O | · | · | · | 1.3 | · | -0.6 | · | ·
CO/N=C\Cc1oc(=O)c(NC(=O)c2ccccc2)cc1C(=O)OC | -4.8 | 19.4 | 9.7 | 0.8 | -1.6 | 0.5 | · | ·
CCCCC(CC)C(=O)NCCc1ccc(S(N)(=O)=O)cc1 (centres undefined) | -1.3 | 0.3 | -10.4 | 10.1 | -6.2 | -0.9 | · | ·
CC(C)NC(=O)c1ccccc1NC(=O)/C=C/c1cccc([N+](=O)[O-])c1 | · | · | · | 3.3 | · | 25.4* | 11.0* | 21.6*
C=C(C)C1CC=C(C)/C(=N\NC(=O)CCc2ccccc2)C1 (centres undefined) | · | · | · | -5.5 | · | -0.9 | · | ·
CC1CCCN(c2c([N+](=O)[O-])c(=O)oc3ccccc23)C1 (centres undefined) | -4.2 | 8.6 | 23.8 | -4.7 | 1.7 | 27.8* | -0.2 | 1.3
